Test results from ChEMBL document CHEMBL4706654, “Novel cyanothiouracil and cyanothiocytosine derivatives as concentration-dependent selective inhibitors of U87MG glioblastomas: Adenosine receptor binding and potent PDE4 inhibition” (Eur J Med Chem, 2021).

Tests used:
MCF7 = experiment: Antiproliferative activity against human MCF7 cells assessed as reduction in cell viability measured after 24 to 48 hrs by MTT assay; format: functional, cell-based
Method in brief: (§1)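 Cells seeded per well 24 h before treatment: HEK293 at 5.10^4, MCF7 at 4.10^4, U87MG at 10^5. Compounds were dissolved in DMSO (less than 1%) and diluted in DMEM, then incubated 24 and 48 h. Cells were washed with D-PBS and given MTT (from a 5 mg/mL stock) for 4 h, dissolved in DMSO, read at 540 nm. % viability = sample/control absorbance ×100. At least three independent experiments.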

[1] = biological target: T1, Adenosine receptor A1 (Homo sapiens) (UniProt P30542); experiment: Displacement of [3H]DPCPX from recombinant human A1 adenosine receptor expressed in CHO cell membranes at 1 uM measured after 60 mins by liquid scintillation counting method relative to control; settings: Membrane
T1 sequence (whole entry): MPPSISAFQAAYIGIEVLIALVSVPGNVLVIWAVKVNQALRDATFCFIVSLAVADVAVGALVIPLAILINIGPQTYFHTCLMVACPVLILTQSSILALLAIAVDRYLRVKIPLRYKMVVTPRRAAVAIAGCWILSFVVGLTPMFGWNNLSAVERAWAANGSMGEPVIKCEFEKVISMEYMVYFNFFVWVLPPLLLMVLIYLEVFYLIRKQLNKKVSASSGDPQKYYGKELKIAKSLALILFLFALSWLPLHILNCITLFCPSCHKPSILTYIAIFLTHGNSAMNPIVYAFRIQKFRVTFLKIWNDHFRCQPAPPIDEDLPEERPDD
Method in brief: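 Membranes from CHO cells expressing recombinant hA1 (40 μg/tube) were incubated with 2 nM [3H]DPCPX and test compound at 1 μM in 50 mM Tris-HCl (pH 7.4, 10 mM MgCl2) for 60 min at 25°C. Bound radioligand was separated by GF/B filtration and counted by liquid scintillation. Results are given as percent inhibition of specific binding.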

U-87 MG [2] = experiment: Antiproliferative activity against human U-87 MG cells assessed as cell viability at 50 uM measured after 24 to 48 hrs by MTT assay relative to control; format: functional, U-87MG ATCC; settings: time 24-48 hrs, read-out: Activity; method in brief: as §1
[3] = biological target: Adenosine receptor A2a (Homo sapiens) (UniProt P29274); experiment: Displacement of [3H]ZM241385 from recombinant human A2A adenosine receptor expressed in HEK293 cell membranes at 1 uM measured after 60 mins by liquid scintillation counting method relative to control; settings: Membrane
Method in brief: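 HEK293 membranes expressing hA2A (20 μg/tube) were incubated with 15 nM [3H]ZM241385 and 1 μM test compound for 60 min at 25°C in 50 mM Tris-HCl, pH 7.4, 10 mM MgCl2. The reaction was stopped by GF/B filtration, followed by scintillation counting. Read-out was percent inhibition of specific binding.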

U-87 MG [4] = experiment: Antiproliferative activity against human U-87 MG cells assessed as cell viability at 100 uM measured after 24 to 48 hrs by MTT assay relative to control; format: functional, U-87MG ATCC; settings: time 24-48 hrs, read-out: Activity; method in brief: as §1
[5] = biological target: 3',5'-cyclic-AMP phosphodiesterase 4B (Homo sapiens, UniProt Q07343); experiment: Inhibition of recombinant human PDE4B using […] as substrate measured after 90 mins by colorimetric assay
Method in brief: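 Recombinant human PDE4 was incubated with 0.5 μM 5′-cGMP plus 5′-nucleotidase for 90 min at 30°C. The reaction was stopped with termination buffer for 20 min at room temperature, and released phosphate was read at OD 620 nm. IC50 was determined from 6 inhibitor concentrations. Compound stocks were in DMSO (less than 1%), with at least triplicate runs, mean ± SD.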

U-87 MG [6] = experiment: Antiproliferative activity against human U-87 MG cells assessed as cell viability at 5 uM measured after 24 to 48 hrs by MTT assay relative to control; format: functional, U-87MG ATCC; settings: time 24-48 hrs, read-out: Activity; method in brief: as §1
U-87 MG [7] = experiment: Antiproliferative activity against human U-87 MG cells assessed as reduction in cell viability measured after 24 to 48 hrs by MTT assay; format: functional, cell-based, U-87MG ATCC; method in brief: as §1
HEK293 [8] = experiment: Cytotoxicity against HEK293 cells assessed as reduction in cell viability measured after 24 to 48 hrs by MTT assay; format: cell-based; settings: Homo sapiens; method in brief: as §1
U-87 MG [9] = experiment: Antiproliferative activity against human U-87 MG cells assessed as cell viability at 10 uM measured after 24 to 48 hrs by MTT assay relative to control; format: functional, U-87MG ATCC; settings: time 24-48 hrs, read-out: Activity; method in brief: as §1
HEK293 [10] = experiment: (§2) Cytotoxicity against HEK293 cells assessed as cell viability at 100 uM measured after 24 to 48 hrs by MTT assay relative to control; format: cell-based; settings: human, hek293, 100 µM, time 24-48 hrs; method in brief: as §1
[11] = biological target: T2, Adenosine receptor A2b (Homo sapiens) (UniProt P29275); experiment: Displacement of [3H]ZM241385 from A2B adenosine receptor (unknown origin) at 10 uM measured after 60 mins by liquid scintillation counting method relative to control
T2 sequence (whole entry): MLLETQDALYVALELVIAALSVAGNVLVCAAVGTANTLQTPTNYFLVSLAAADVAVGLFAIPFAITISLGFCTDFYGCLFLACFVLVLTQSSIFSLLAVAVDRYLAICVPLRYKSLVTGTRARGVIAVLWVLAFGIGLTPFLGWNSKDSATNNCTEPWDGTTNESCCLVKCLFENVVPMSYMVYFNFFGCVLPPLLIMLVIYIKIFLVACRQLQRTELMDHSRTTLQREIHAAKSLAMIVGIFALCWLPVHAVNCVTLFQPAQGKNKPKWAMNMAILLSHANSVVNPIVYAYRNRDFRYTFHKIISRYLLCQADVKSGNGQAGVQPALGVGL

[12] = biological target: T2, Adenosine receptor A2b (Homo sapiens); experiment: Displacement of [3H]ZM241385 from A2B adenosine receptor (unknown origin) at 1 uM measured after 60 mins by liquid scintillation counting method relative to control
[13] = as §2; format: cell-based; settings: human, HEK293 cells, time 24-48 hrs, read-out: Activity; method in brief: as §1

Chain of Adenosine receptor A2a (Homo sapiens) (P29274 whole entry): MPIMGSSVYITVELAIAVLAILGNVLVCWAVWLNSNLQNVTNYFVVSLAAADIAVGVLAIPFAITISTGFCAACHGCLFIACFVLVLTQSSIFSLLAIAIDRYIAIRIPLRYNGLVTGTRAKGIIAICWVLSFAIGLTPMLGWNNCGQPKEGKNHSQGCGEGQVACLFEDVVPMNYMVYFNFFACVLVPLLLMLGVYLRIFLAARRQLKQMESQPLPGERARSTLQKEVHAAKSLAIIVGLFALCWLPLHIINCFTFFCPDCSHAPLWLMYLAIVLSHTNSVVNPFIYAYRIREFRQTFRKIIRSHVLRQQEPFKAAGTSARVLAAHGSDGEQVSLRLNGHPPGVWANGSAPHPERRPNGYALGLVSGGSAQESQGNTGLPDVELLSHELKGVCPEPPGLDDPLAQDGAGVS
Chain of 3',5'-cyclic-AMP phosphodiesterase 4B (Q07343 whole entry): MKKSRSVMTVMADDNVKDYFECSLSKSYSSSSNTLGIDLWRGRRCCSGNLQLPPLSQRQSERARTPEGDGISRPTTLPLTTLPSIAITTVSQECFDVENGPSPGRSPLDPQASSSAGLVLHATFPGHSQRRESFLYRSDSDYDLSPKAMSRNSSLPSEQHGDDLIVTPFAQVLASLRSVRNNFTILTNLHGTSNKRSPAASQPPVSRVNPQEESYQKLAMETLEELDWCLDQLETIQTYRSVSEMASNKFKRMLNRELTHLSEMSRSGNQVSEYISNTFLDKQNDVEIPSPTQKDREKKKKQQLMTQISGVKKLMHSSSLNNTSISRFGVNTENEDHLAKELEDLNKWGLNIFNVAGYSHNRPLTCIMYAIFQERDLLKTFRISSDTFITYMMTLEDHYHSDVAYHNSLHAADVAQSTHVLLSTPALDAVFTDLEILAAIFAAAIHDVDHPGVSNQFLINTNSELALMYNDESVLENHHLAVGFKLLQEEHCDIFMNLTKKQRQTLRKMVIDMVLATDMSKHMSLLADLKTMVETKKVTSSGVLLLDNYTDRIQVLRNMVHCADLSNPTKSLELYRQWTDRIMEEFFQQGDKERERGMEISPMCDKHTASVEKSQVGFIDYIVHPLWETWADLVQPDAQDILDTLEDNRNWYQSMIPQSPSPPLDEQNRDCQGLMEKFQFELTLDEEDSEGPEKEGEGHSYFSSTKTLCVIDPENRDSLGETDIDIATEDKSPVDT

Row | SMILES | IC50 (MCF7) [µM] | inhibition [1] [%] | inhibition [3] [%] | IC50 [5] [µM] | IC50 (U-87 MG [7]) [µM] | inhibition [11] [%] | inhibition [12] [%] | viability at 50 µM (U-87 MG [2]) [%] | viability at 100 µM (U-87 MG [4]) [%] | viability at 5 µM (U-87 MG [6]) [%] | IC50 (HEK293 [8]) [µM] | viability at 10 µM (U-87 MG [9]) [%] | Activity (HEK293 [10]) [%] | viability at 100 µM [13] [%]
1 | COc1ccc(-c2nc(C)c(C(=O)CSc3nc(-c4ccc5c(c4)OCO5)c(C#N)c(=O)[nH]3)s2)cc1 | – | – | – | – | 65.3 | – | – | 83.2 | 22.9 | 100 | – | 88.3 | – | > 50
2 | COc1ccc(-c2nc(SCC(=O)c3sc(-c4ccc(Cl)cc4)nc3C)[nH]c(=O)c2C#N)cc1 | – | – | – | – | 35.5 | – | – | 46.3 | 16.6 | 92.1 | – | 88.3 | – | > 50
3 | COc1ccc(-c2nc(C)c(C(=O)CSc3nc(-c4ccc(OC)cc4)c(C#N)c(=O)[nH]3)s2)cc1 | – | – | – | – | 25.3 | – | – | 32.6 | 11.5 | 97 | – | 80.3 | – | > 50
4 | Cc1nc(-c2ccccc2)sc1C(=O)CSc1nc(N)c(C#N)c(-c2ccccc2)n1 | 30.1 | 9.5 | 6.5 | > 100 | 28.9 | – | – | 26.3 | – | 103 | 46.7 | 93 | – | –
5 | CC(C)Cn1c(=O)n(C)c(=O)c2[nH]cnc21 [ISOBUTYLMETHYLXANTHINE] | – | – | – | 14.3 | – | – | – | – | – | – | – | – | – | –
6 | COc1ccc(-c2nc(SCC(=O)c3sc(-c4ccc(Cl)cc4)nc3C)[nH]c(=O)c2C#N)cc1OC | – | – | – | – | 38.6 | – | – | 59.8 | 18.7 | 93.4 | – | 83.3 | – | > 50
7 | Cc1nc(-c2ccc(Cl)cc2)sc1C(=O)CSc1nc(-c2ccccc2)c(C#N)c(=O)[nH]1 | – | – | – | – | 27.6 | – | – | 41.6 | 11.4 | 88.9 | – | 83.1 | – | > 50
8 | COc1ccc(-c2nc(C)c(C(=O)CSc3nc(-c4cccc(Cl)c4)c(C#N)c(=O)[nH]3)s2)cc1 | – | – | – | – | 78.9 | – | – | 83.4 | 40.6 | 95.7 | – | 90.6 | – | > 50
9 | Cc1nc(-c2ccccc2)sc1C(=O)CSc1nc(-c2ccc3c(c2)OCO3)c(C#N)c(=O)[nH]1 | – | – | – | – | 33.7 | – | – | 42.6 | 18.7 | 93.4 | – | 84.2 | – | > 50

Second part, led by results:

Row | IC50 (MCF7) [µM] | inhibition [1] [%] | inhibition [3] [%] | IC50 [5] [µM] | IC50 (U-87 MG [7]) [µM] | inhibition [11] [%] | inhibition [12] [%] | SMILES | viability at 50 µM (U-87 MG [2]) [%] | viability at 100 µM (U-87 MG [4]) [%] | viability at 5 µM (U-87 MG [6]) [%] | IC50 (HEK293 [8]) [µM] | viability at 10 µM (U-87 MG [9]) [%] | Activity (HEK293 [10]) [%] | viability at 100 µM [13] [%]
10 | 63.7 | 10 | 12 | > 100 | 15.3 | – | – | COc1ccc(-c2nc(SCC(=O)c3sc(-c4ccccc4)nc3C)[nH]c(=O)c2C#N)cc1OC | 21.4 | 6.48 | 80.8 | 91.8 | 69.8 | – | –
11 | 24.3 | 9 | – | 3.15 | 1.56 | 49 | 18 | COc1ccc(-c2nc(C)c(C(=O)CSc3nc(N)c(C#N)c(-c4ccc(OC)cc4)n3)s2)cc1 | 13 | 0.26 | 35.6 | – | 28.7 | > 50 | –
12 | 12.5 | -3.7 | 1.8 | 24.1 | 3.42 | – | – | Cc1nc(-c2ccc(Cl)cc2)sc1C(=O)CSc1nc(N)c(C#N)c(-c2ccc(Cl)cc2)n1 | 15.5 | 1.65 | 46.1 | 73 | 37.3 | – | –
13 | 72.1 | -2.8 | -2.6 | 11.2 | 8.54 | – | – | COc1ccc(-c2nc(C)c(C(=O)CSc3nc(N)c(C#N)c(-c4ccccc4)n3)s2)cc1 | 16.5 | 5.25 | 61.8 | – | 57.8 | > 50 | –
14 | 25.2 | 8.7 | -1.4 | 22.1 | 11.4 | – | – | Cc1nc(-c2ccc(Cl)cc2)sc1C(=O)CSc1nc(N)c(C#N)c(-c2ccccc2)n1 | 15.2 | 4.59 | 71.1 | – | 67.9 | – | > 50
15 | 11.2 | 1.1 | -7.1 | 0.97 | 4.54 | – | – | COc1ccc(-c2nc(C)c(C(=O)CSc3nc(N)c(C#N)c(-c4ccc(Cl)cc4)n3)s2)cc1 | 23.1 | 3.9 | 51.4 | 39.2 | 44 | – | –
16 | 27.2 | -4.6 | 0.8 | 33.1 | 14 | – | – | COc1ccc(-c2nc(SCC(=O)c3sc(-c4ccccc4)nc3C)nc(N)c2C#N)cc1 | 33.8 | 17.2 | 68.8 | – | 60.8 | – | > 50
17 | 20.2 | – | -9.9 | 32.3 | 10.8 | – | – | Cc1nc(-c2ccccc2)sc1C(=O)CSc1nc(N)c(C#N)c(-c2ccc(Cl)cc2)n1 | 44.3 | 17.1 | 62.9 | – | 58.8 | – | > 50
18 | 24 | 2.5 | 8.5 | 17.1 | 12.5 | – | – | COc1ccc(-c2nc(C)c(C(=O)CSc3nc(-c4ccc(OC)c(OC)c4)c(C#N)c(=O)[nH]3)s2)cc1 | 22.2 | 5.39 | 81.2 | 23.3 | 57.6 | – | –
19 | 10.1 | 1.2 | – | 18.1 | 10.6 | – | – | COc1ccc(-c2nc(SCC(=O)c3sc(-c4ccc(Cl)cc4)nc3C)nc(N)c2C#N)cc1 | 17.8 | 0.79 | 69.7 | – | 64.5 | – | > 50
